Activity calls are given as the source filed them. The calls are words filed in the database; no cut-off is given here.
Key:
[1] = Half life in Sprague-Dawley rat at 10 mg/kg, iv; format: ADME, organism-based; design: dose 10 mg/kg, route intravenous; conditions: in vivo
Summary of the method: (§1)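 Male Sprague-Dawley rats (n = 2 per route), cannulated the day before. Compound given at 2.8 mg/mL in PBS: iv infusion over 5 min or sc between the scapulae, nominal 10 mg/kg. Arterial blood sampled up to 8 h into tubes with protease inhibitor, KF and EDTA; urine collected to 24 h. Plasma analyzed by LC-MS; noncompartmental analysis.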

HUVEC [2] = assay: Cytotoxicity against HUVEC; format: cell-based; conditions: human
[3] = target: T1, Vascular endothelial growth factor A, long form (Homo sapiens, UniProt P15692); assay: Binding affinity to VEGF by surface plasmon-based solution affinity assay
T1 sequence (P15692 whole entry): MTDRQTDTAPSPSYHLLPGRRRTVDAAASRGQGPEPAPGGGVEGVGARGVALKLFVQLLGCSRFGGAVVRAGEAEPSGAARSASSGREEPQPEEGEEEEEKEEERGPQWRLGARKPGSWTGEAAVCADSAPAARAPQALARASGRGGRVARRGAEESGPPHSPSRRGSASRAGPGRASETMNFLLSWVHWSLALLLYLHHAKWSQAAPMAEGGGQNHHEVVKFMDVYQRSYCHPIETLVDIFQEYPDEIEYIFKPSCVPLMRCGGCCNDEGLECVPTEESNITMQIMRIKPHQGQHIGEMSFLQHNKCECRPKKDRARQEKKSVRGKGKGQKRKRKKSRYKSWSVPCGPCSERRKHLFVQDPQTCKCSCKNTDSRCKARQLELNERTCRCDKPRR
Summary of the method: (§2)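 Surface plasmon resonance solution affinity assay on heparin-coated CM4 chips. Buffer: HBS-EP (10 mM HEPES pH 7.4, 150 mM NaCl, 3.0 mM EDTA, 0.005% polysorbate 20). Kd is the mean of at least duplicate measurements ± SD.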

Heparanase = target: T2, Heparanase (Homo sapiens, UniProt Q9Y251); assay: Inhibition of human recombinant heparanase
T2 sequence (Q9Y251 whole entry): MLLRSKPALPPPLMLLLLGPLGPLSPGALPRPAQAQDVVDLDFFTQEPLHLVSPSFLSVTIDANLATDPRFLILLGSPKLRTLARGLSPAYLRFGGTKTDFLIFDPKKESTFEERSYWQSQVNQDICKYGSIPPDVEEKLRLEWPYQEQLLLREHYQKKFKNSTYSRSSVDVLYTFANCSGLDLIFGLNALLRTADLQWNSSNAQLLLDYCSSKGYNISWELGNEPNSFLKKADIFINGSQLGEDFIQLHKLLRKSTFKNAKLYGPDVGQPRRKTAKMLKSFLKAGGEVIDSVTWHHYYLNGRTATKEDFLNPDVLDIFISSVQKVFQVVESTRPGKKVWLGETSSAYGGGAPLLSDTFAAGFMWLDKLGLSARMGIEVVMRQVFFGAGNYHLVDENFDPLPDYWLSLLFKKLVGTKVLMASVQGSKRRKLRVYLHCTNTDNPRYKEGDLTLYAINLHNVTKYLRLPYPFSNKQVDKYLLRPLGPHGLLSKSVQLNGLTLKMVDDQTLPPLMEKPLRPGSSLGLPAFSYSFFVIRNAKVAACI
Summary of the method: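 Recombinant human heparanase assayed by ultrafiltration with 3H-labelled heparan sulfate as substrate (Km = 1.64 μM). Ki values with standard error were derived from inhibition response curves.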

[4] = Toxicity in rat aortic endothelium assessed as microvessel sprouts at 10 and 50 uM after 6 or 7 days; format: tissue-based, Sprague-Dawley, Aorta; conditions: ex_vivo, 168 h
Summary of the method: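 Aortic ring viability check: on day 6 or 7, compound or medium was withdrawn and complete medium with VEGF (typically 10 ng/mL) was added for up to 7 more days. New microvessel sprouting was taken as a sign of viable tissue.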

[5] = target: Fibroblast growth factor 2 (Homo sapiens, UniProt P09038); assay: Binding affinity to FGF2 by surface plasmon-based solution affinity assay
Summary of the method: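 Surface plasmon resonance solution affinity assay on heparin-coated CM4 chips. FGF-2 binding run in HBS-EP containing 300 mM NaCl. Kd is the mean of at least duplicate measurements ± SD.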

[6] = target: Fibroblast growth factor 1 (Homo sapiens, UniProt P05230); assay: Binding affinity to FGF1 by surface plasmon-based solution affinity assay; summary of the method: as §2
Plasma [7] = assay: Anticoagulant activity in human plasma assessed as activated partial thromboplastin time; format: functional
Summary of the method: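 Pooled normal human plasma spiked with compound in PBS at 0.1 mg/mL (methods give a 0–100 μg/mL range); APTT elevation measured. Normal range 26–36 s. Values are means of two determinations.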

B16 [8] = assay: Antitumor activity against mouse B16 cells transplanted in C57/BL6 mouse assessed as reduction in tumor volume at 30 mg/kg for 7 days measured on day 10; format: functional; conditions: read-out: TGI
Summary of the method: (§3)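 B16F1 cells grown in DMEM with 10% FCS, 5×10^5 cells in PBS implanted sc between the shoulder blades of C57 mice (n = 10). From day 3, compound given sc in PBS b.i.d. for 7 days at rotating sites. Tumors measured daily as l × w; p < 0.05 taken as significant.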

[9] = Half life in Sprague-Dawley rat at 10 mg/kg, sc; format: ADME, organism-based; design: dose 10 mg/kg, route subcutaneous; conditions: in vivo; summary of the method: as §1
[10] = Apparent volume of distribution in Sprague-Dawley rat at 10 mg/kg, iv and 10 mg/kg, sc; format: ADME, organism-based; conditions: in vivo, read-out: Vz; summary of the method: as §1
Plasma [11] = assay: Anticoagulant activity in human plasma by heptest; format: functional
Summary of the method: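 Heptest clot assay. Plasma (centrifuged 1800g, 10 min, used within 30 min) incubated with compound 2 min at 37 °C. Factor Xa added, 2 min at 37 °C, then clotting started with Recalmix; read on a ball coagulometer. Normal range 13–20 s; means of two determinations.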

[12] = Bioavailability in Sprague-Dawley rat at 10 mg/kg, sc; format: ADME, organism-based; conditions: in vivo; summary of the method: as §1
B16 [13] = assay: Antitumor activity against mouse B16 cells transplanted in C57/BL6 mouse assessed as reduction in tumor volume at 15 mg/kg for 7 days measured on day 10; format: functional; conditions: read-out: TGI; summary of the method: as §3
[14] = Plasma clearance in Sprague-Dawley rat at 10 mg/kg, iv and 10 mg/kg, sc; format: ADME, organism-based; summary of the method: as §1
HUVEC [15] = assay: Inhibition of FGF2-induced HUVEC cell proliferation; format: functional, cell-based; conditions: Homo sapiens
Summary of the method: (§4)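 HUVECs seeded at 1–3 × 10^3 per well in EGM with 2% FBS and gentamicin. Proliferation driven by VEGF, FGF-1 or FGF-2; compound added typically at seven concentrations (1–50 μM) in triplicate. After 70 h, MTS reagent added for 2 h and A490 read. IC50 obtained from blank-subtracted curves.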

HUVEC [16] = assay: Inhibition of VEGF-induced HUVEC cell proliferation; format: functional, cell-based; conditions: Homo sapiens; summary of the method: as §4
Aorta [17] = assay: Inhibition of angiogenesis in Sprague-Dawley rat aortic endothelium at 10 uM; format: functional, tissue-based
Summary of the method: (§5)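 Sprague-Dawley rats (2–4 months old): bisected 1 mm thoracic aortic rings embedded in Matrigel in EBM-2 with 2% FCS, no heparin. Compound added in triplicate, medium replenished every 48 h. Microvessel sprouting scored semiquantitatively by two assessors up to day 8. One-way ANOVA with Dunnett's test.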

HUVEC [18] = assay: Inhibition of FGF1-induced HUVEC cell proliferation; format: functional, cell-based; conditions: Homo sapiens; summary of the method: as §4
Aorta [19] = assay: Inhibition of angiogenesis in Sprague-Dawley rat aortic endothelium at 50 uM; format: functional, tissue-based; summary of the method: as §5
HUVEC [20] = assay: Antiangiogenic activity against HUVEC assessed as inhibition of endothelial cell tube formation on ECM-derived protein matrix at 100 uM by phase contrast microscopy; format: functional, cell-based; conditions: Homo sapiens
Summary of the method: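 HUVECs at passage 4–5 (70–80% confluent) suspended in EGM2 with all supplements except heparin at 4×10^5 cells/mL, mixed 1:1 with compound (final 10, 50, 100 μM), plated in triplicate on growth factor-reduced Matrigel. Incubated 18 h; tubes scored by phase-contrast microscopy. Untreated cells as control; one-way ANOVA with Dunnett's test.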

Sequence of Fibroblast growth factor 2 (P09038 143-288 limits assumed): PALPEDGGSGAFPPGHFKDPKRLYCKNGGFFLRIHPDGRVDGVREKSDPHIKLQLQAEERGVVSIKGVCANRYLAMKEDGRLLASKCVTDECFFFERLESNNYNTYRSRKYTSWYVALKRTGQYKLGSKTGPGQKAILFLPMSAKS
Sequence of Fibroblast growth factor 1 (P05230 whole entry): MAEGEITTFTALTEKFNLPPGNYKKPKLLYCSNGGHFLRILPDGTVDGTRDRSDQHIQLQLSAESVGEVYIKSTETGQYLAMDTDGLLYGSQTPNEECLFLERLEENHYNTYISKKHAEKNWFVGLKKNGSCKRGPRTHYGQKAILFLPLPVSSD

Compound	half-life [1] [h]	LC50 (HUVEC [2]) [nM]	Kd [3] [nM]	Ki (Heparanase) [nM]	Activity [4]	Kd [5] [nM]	Kd [6] [nM]	Time (Plasma [7]) [s]	inhibition in vivo at 30 mg/kg (B16 [8]) [%]	half-life [9] [h]	Activity (Plasma [11]) [s]	inhibition in vivo at 15 mg/kg (B16 [13]) [%]	clearance [14] [mL/min/kg]	Activity (Aorta [17])	other results
CCCCCCCCO[C@H]1O[C@H](COS(=O)(=O)[O-])[C@@H](OS(=O)(=O)[O-])[C@H](OS(=O)(=O)[O-])[C@@H]1O[C@H]1O[C@H](COS(=O)(=O)[O-])[C@@H](OS(=O)(=O)[O-])[C@H](O[C@H]2O[C@H](COS(=O)(=O)[O-])[C@@H](OS(=O)(=O)[O-])[C@H](O[C@H]3O[C@H](COS(=O)(=O)[O-])[C@@H](OS(=O)(=O)[O-])[C@H](OS(=O)(=O)[O-])[C@@H]3OS(=O)(=O)[O-])[C@@H]2OS(=O)(=O)[O-])[C@@H]1OS(=O)(=O)[O-].[Na+].[Na+].[Na+].[Na+].[Na+].[Na+].[Na+].[Na+].[Na+].[Na+].[Na+].[Na+].[Na+]	1.7	> 100000	18	330	Toxic	160	0.118	96.7	86	1.7	79.5	64	0.2		Vd [10]: 0.026 L/kg; bioavailability [12]: 67%
O=S(=O)([O-])OC[C@H]1O[C@H](OCc2ccccc2)[C@@H](O[C@H]2O[C@H](COS(=O)(=O)[O-])[C@@H](OS(=O)(=O)[O-])[C@H](O[C@H]3O[C@H](COS(=O)(=O)[O-])[C@@H](OS(=O)(=O)[O-])[C@H](O[C@H]4O[C@H](COS(=O)(=O)[O-])[C@@H](OS(=O)(=O)[O-])[C@H](OS(=O)(=O)[O-])[C@@H]4OS(=O)(=O)[O-])[C@@H]3OS(=O)(=O)[O-])[C@@H]2OS(=O)(=O)[O-])[C@@H](OS(=O)(=O)[O-])[C@@H]1OS(=O)(=O)[O-].[Na+].[Na+].[Na+].[Na+].[Na+].[Na+].[Na+].[Na+].[Na+].[Na+].[Na+].[Na+].[Na+]		> 100000	21	280	Toxic	129	0.24	417.9			281.1			Active	Activity (HUVEC [15]): Active; Activity (HUVEC [16]): Active; Activity (HUVEC [18]): Active
CCCCCCCCO[C@H]1O[C@H](COS(=O)(=O)[O-])[C@@H](OS(=O)(=O)[O-])[C@H](OS(=O)(=O)[O-])[C@@H]1O[C@H]1O[C@H](COS(=O)(=O)[O-])[C@@H](OS(=O)(=O)[O-])[C@H](O[C@H]2O[C@H](COS(=O)(=O)[O-])[C@@H](OS(=O)(=O)[O-])[C@H](O[C@H]3O[C@H](COS(=O)(=O)[O-])[C@@H](OS(=O)(=O)[O-])[C@H](O[C@H]4O[C@H](COS(=O)(=O)[O-])[C@@H](OS(=O)(=O)[O-])[C@H](OS(=O)(=O)[O-])[C@@H]4OS(=O)(=O)[O-])[C@@H]3OS(=O)(=O)[O-])[C@@H]2OS(=O)(=O)[O-])[C@@H]1OS(=O)(=O)[O-].[Na+].[Na+].[Na+].[Na+].[Na+].[Na+].[Na+].[Na+].[Na+].[Na+].[Na+].[Na+].[Na+].[Na+].[Na+].[Na+]	1.1	> 100000	1.5	350	Toxic	82	0.161	250.8	94	1.1	124.4	42	1.4		Activity (Aorta [19]): Active
O=S(=O)([O-])OC[C@H]1O[C@H](OCc2ccccc2)[C@@H](O[C@H]2O[C@H](COS(=O)(=O)[O-])[C@@H](OS(=O)(=O)[O-])[C@H](O[C@H]3O[C@H](COS(=O)(=O)[O-])[C@@H](OS(=O)(=O)[O-])[C@H](O[C@H]4O[C@H](COS(=O)(=O)[O-])[C@@H](OS(=O)(=O)[O-])[C@H](O[C@H]5O[C@H](COS(=O)(=O)[O-])[C@@H](OS(=O)(=O)[O-])[C@H](OS(=O)(=O)[O-])[C@@H]5OS(=O)(=O)[O-])[C@@H]4OS(=O)(=O)[O-])[C@@H]3OS(=O)(=O)[O-])[C@@H]2OS(=O)(=O)[O-])[C@@H](OS(=O)(=O)[O-])[C@@H]1OS(=O)(=O)[O-].[Na+].[Na+].[Na+].[Na+].[Na+].[Na+].[Na+].[Na+].[Na+].[Na+].[Na+].[Na+].[Na+].[Na+].[Na+].[Na+]		> 100000	1.8	370	Toxic	95	0.16	>500			>500			Active	
MUPARFOSTAT SODIUM											> 500				TIME (Plasma [7]): > 0.139 h; inhibition (HUVEC [20]): 58%

Reference: ChEMBL document CHEMBL1157543, “Synthesis and biological evaluation of polysulfated oligosaccharide glycosides as inhibitors of angiogenesis and tumor growth” (J Med Chem, 2010)
